Values after ≈ are worked out from the molar mass of the structure shown.
Experiments:
[1] = test system: L1210; assay: In vitro inhibition of L1210 leukemia cell growth; assay type: functional; details: Mus musculus, read-out: ID50 (the source's name)
[2] = test system: Enterovirus; assay: The minimum inhibitory concentration (MIC) required to inhibit rhinovirus type 34 induced cytopathic effect (CPE) on WISH cells; assay type: functional
How it was run: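 WISH cells grown 18–24 h to monolayers. Serial 2-fold drug dilutions applied, then 320 CCID50 of rhinovirus type 34 added; sealed plates incubated 72 h at 33 °C. Cell, virus and toxicity controls included.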

[3] = The minimum cytotoxic concentration (MCC) reducing cell viability on WISH cells; assay type: cell-based; details: human
How it was run: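 Uninfected WISH cell monolayers, grown 18–24 h, were given serial 2-fold drug dilutions (cells + medium + drug) and incubated at 33 °C for 72 h. Cells were examined microscopically.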

[4] = (§1) The antiviral index is defined as MCC/MIC; assay type: functional
[5] = test system: Mus musculus; assay: Compound (600 mg/kg) was tested against intraperitoneally implanted P388 leukemia in mice; assay type: functional
How it was run: (§2)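 CD2F1 mice, groups of six, inoculated ip with 10⁶ P388 leukemia cells; ip treatment started 24 h after inoculation, once daily for 5 days. Read-out is %T/C = (mean survival time of treated mice in days / mean survival time of controls) × 100, with ≥120 taken as moderate activity.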

[6] = test system: Mus musculus; assay: Compound (400 mg/kg) was tested against intraperitoneally implanted P388 leukemia in mice; assay type: functional; how it was run: as §2
[7] = test system: Mus musculus; assay: Compound (50 mg/kg) was tested against intraperitoneally implanted P388 leukemia in mice; assay type: functional; how it was run: as §2
[8] = species: Mus musculus; assay: Mean weight change (day 5 wt minus day 1 wt) of the treated mice to the mean weight change of the control mice in grams; assay type: functional
How it was run: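 CD2F1 mice given 10⁶ P388 cells ip, then ip treatment once daily for 5 days starting at 24 h. Toxicity is the mean weight change (day 5 minus day 1) of treated mice minus that of control mice, in grams.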

[9] = test system: Mus musculus; assay: Compound (200 mg/kg) was tested against intraperitoneally implanted P388 leukemia in mice; assay type: functional; how it was run: as §2
[10] = as §1; assay type: ADME; details: read-out: Antiviral index
How it was run: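 Rhinovirus type 34 on WISH cell monolayers grown 18–24 h. Serial 2-fold drug dilutions were added with 320 CCID50 of virus and incubated at 33 °C for 72 h. CPE was scored microscopically on a 0–4 scale. […] AI = MCC/MIC.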

[11] = test system: Mus musculus; assay: Compound (100 mg/kg) was tested against intraperitoneally implanted P388 leukemia in mice; assay type: functional; how it was run: as §2

For `Nc1ccn([C@@H]2O[C@H](CO)[C@@H](O)[C@H]2O)c(=O)c1`, the IC50 [1] was 28.6 µM, the MIC [2] was 3.2 µg/mL (≈ 13.2 µM) and the MCC [3] was 400 µg/mL. The Antiviral index [4] was 125.
`O=c1cc(O)ccn1[C@@H]1O[C@H](CO)[C@@H](O)[C@H]1O` showed an MCC [3] of 400 µg/mL.
In the case of `Nc1ccn(C2O[C@H](CO)[C@@H](O)[C@H]2O)c(=O)c1[N+](=O)[O-]` (some centres not stated), the MCC [3] is reported as greater than 1000 µg/mL.
Work on `O=c1c([N+](=O)[O-])c(O)ccn1C1O[C@H](CO)[C@@H](O)[C@H]1O` (some centres not stated) yielded an MCC [3] of 400 µg/mL.
Work on `O=c1c(Cl)c(O)ccn1C1O[C@H](CO)[C@@H](O)[C@H]1O` (some centres not stated) yielded an MCC [3] greater than 1000 µg/mL.
Work on `O=c1c(Br)c(O)ccn1C1O[C@H](CO)[C@@H](O)[C@H]1O` (some centres not stated) yielded an MCC [3] greater than 1000 µg/mL.
For `Nc1ccn(C2O[C@H](CO)[C@@H](O)[C@H]2O)c(=O)c1Br` (some centres not stated), the IC50 [1] was greater than 31.1 µM, the MIC [2] was 173 µg/mL (≈ 540 µM) and the MCC [3] was 800 µg/mL. It also gave an Antiviral index [4] of 4.6.
In the case of `Nc1c(F)cn(C2O[C@H](CO)[C@@H](O)[C@H]2O)c(=O)c1F` (some centres not stated), the IC50 [1] is reported as greater than 35.9 µM, the MIC [2] is reported as 28.3 µg/mL (≈ 102 µM) and the MCC [3] is reported as 400 µg/mL. It also gave an Antiviral index [4] of 14.1.
Compound `Nc1cc(=O)n(C2O[C@H](CO)[C@@H](O)[C@H]2O)cc1F` (some centres not stated) has an MCC [3] of 800 µg/mL.
For `Nc1ccn(C2O[C@H](CO)[C@@H](O)[C@H]2O)c(=O)c1F` (some centres not stated), the T/C [5] was 185, the IC50 [1] was 11.8 µM and the T/C [6] was 177. For the same compound, the MIC [2] was 1.3 µg/mL (≈ 5 µM), the MCC [3] was 400 µg/mL and the T/C [7] was 133. The Weight change [8] was -3.4 (not active) [middle of 5 runs], the T/C [9] was 158 and the selectivity ratio [10] was 308. The T/C [11] was 149.
In the case of `Nc1ccn(C2O[C@H](CO)[C@@H](O)[C@H]2O)c(=O)c1Cl` (some centres not stated), the IC50 [1] is reported as greater than 36.1 µM, the MIC [2] is reported as 53.7 µg/mL (≈ 194 µM) and the MCC [3] is reported as 400 µg/mL. For the same compound, the Antiviral index [4] was 7.5.

Source: ChEMBL document CHEMBL1124849, “Synthesis, antitumor activity, and antiviral activity of 3-substituted 3-deazacytidines and 3-substituted 3-deazauridines” (J Med Chem, 1990)
